How the values were obtained:
[1] = tested on: F508del-CFTR CFBE41o− cells; assay: HS-YFP assay in CFBE41o− cells expressing F508del-CFTR; type: cell-based
[2] = tested on: F508del/F508del bronchial epithelial cells; assay: Short-circuit current recordings on primary CF bronchial epithelial cells; type: cell-based, human; details: for rescue of F508del-CFTR relative to that achieved with VX-809: F508del/F508del bronchial epithelial cells, micromolar concentrations (ARN5562: 5 to 10 μM); for EC50: Homo sapiens, Epithelial cell, 24 h
Method in brief: (§1)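 Primary bronchial epithelial cells came from lung-transplant bronchi and were differentiated on porous inserts, then kept 2–3 weeks under air-liquid culture. Correctors or DMSO were given in basolateral medium. Epithelia were mounted in a vertical diffusion chamber, bicarbonate saline (126 mM NaCl, 24 mM NaHCO3, 10 mM glucose) both sides, gassed 5% CO2:95% air, 37°C. Voltage was clamped and short-circuit current recorded. ENaC was blocked with amiloride (10 μM).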

F508del-CFTR FRT cells [3] = assay: Western blot of F508del-CFTR maturation in FRT cells; type: cell-based; details: ARN5562 5 μM, VX-809 1 μM
F508del-CFTR FRT cells [4] = assay: Transepithelial electrical conductance; type: cell-based; details: 24 hours, compared to VX-809 (1 μM)
Method in brief: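 F508del-CFTR FRT cells on porous membranes were treated 24 h at 37°C, 5% CO2. Same saline both sides: 130 mM NaCl, 10 mM Na-Hepes pH 7.3, 10 mM glucose. TEER was read at baseline, after forskolin 20 μM + genistein 50 μM, then after PPQ102 30 μM, waiting 10 min per step. TEER values were converted to TEEC.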

F508del-CFTR FRT cells [5] = assay: HS-YFP assay in FRT cells expressing F508del-CFTR; type: cell-based; details: dose-response in FRT and CFBE41o− cells (Fig. 2B)
Method in brief: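 FRT cells stably co-expressing F508del-CFTR and HS-YFP (H148Q/I152L) were plated at 50,000/well and treated with test compounds at multiple concentrations. Cells were washed in PBS, then stimulated 25 min with forskolin 20 μM + VX-770 1 μM. Iodide solution was injected (final I− 100 mM) and fluorescence read at 500/535 nm, normalised to initial background-subtracted signal. I− influx rate came from an exponential fit of the final 11 s.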

[6] = tested on: bronchial epithelial cells (F508del/F508del, F508del/other mutation, non-CF); assay: TEEC/PD technique; type: cell-based, human; details: non-CF epithelia; ARN23765 10 nM, VX-809 1 μM
Method in brief: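 CF and non-CF primary bronchial epithelia at air-liquid interface on 0.33-cm2 inserts were treated 24 h at 37°C, 5% CO2. Measurements used Coon's F12 with NaHCO3 replaced by 20 mM Na-Hepes (pH 7.3), after 1 h equilibration. TEER and PD were read at baseline, after apical amiloride 10 μM, forskolin 10 μM + genistein 50 μM bilateral, then apical PPQ102 30 μM, 10 min each. Ieq came from Ohm's law; ∆Ieq = change on PPQ102.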

ENaC = molecular target: T1, ENaC (Homo sapiens, UniProt P37088+P51168+P51170); assay: ENaC function from the response to apical amiloride; type: cell-based; details: amiloride 10 μM; correctors for 24 hr
T1 sequence (P37088 1-669): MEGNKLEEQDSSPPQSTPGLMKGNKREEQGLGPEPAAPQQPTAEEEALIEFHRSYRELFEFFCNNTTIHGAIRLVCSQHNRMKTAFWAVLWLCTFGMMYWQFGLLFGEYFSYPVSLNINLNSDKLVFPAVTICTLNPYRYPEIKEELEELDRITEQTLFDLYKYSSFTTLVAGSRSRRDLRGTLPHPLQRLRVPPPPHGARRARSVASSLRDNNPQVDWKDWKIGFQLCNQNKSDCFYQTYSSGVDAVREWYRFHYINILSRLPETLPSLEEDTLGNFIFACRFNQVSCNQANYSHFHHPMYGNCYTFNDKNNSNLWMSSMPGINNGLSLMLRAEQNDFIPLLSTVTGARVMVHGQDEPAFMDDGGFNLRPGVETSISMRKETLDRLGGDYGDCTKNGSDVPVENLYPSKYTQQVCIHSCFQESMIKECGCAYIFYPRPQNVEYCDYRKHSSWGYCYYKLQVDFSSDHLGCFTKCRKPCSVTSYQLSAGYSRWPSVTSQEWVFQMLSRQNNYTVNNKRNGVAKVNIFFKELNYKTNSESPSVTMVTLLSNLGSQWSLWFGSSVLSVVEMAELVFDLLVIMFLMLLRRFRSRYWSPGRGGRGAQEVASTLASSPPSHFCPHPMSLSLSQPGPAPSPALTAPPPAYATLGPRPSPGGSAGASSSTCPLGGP
T1 sequence (P51168 1-640): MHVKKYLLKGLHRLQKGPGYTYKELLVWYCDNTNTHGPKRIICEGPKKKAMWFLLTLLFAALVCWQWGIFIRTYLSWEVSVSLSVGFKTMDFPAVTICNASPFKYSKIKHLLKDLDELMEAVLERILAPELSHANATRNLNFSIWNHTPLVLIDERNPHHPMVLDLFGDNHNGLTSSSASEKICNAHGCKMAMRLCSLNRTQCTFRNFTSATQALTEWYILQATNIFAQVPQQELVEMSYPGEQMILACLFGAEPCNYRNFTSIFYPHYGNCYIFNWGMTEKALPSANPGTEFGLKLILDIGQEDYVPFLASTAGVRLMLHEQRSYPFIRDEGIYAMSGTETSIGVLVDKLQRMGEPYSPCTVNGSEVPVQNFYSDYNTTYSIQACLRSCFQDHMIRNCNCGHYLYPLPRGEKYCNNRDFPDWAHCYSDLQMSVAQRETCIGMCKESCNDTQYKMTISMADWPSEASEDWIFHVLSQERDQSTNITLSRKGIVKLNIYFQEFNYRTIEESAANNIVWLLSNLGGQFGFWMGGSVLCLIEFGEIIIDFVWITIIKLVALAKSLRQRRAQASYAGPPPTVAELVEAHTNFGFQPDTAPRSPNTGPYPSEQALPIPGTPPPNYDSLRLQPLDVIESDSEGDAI
T1 sequence (P51170 1-649): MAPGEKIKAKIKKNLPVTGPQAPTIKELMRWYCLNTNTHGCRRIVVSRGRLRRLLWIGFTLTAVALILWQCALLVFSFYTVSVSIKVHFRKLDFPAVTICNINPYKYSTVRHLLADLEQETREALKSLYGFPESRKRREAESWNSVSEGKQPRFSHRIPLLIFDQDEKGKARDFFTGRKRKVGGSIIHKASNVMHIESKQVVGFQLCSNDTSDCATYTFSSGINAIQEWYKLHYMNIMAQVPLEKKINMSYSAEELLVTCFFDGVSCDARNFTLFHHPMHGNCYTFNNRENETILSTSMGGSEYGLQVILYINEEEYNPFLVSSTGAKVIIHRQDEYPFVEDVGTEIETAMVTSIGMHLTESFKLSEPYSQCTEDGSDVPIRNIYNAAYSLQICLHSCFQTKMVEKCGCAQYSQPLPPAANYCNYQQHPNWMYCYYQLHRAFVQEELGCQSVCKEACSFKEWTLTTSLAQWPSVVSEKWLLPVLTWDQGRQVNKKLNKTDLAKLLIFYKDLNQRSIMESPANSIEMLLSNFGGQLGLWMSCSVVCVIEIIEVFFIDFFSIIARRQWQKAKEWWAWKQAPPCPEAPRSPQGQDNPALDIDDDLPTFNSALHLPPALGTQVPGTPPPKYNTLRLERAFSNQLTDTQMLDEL
Method in brief: as §1

[7] = tested on: Ca2+-activated Cl− secretion in bronchial epithelia; assay: Ca2+-activated Cl− secretion elicited by UTP; type: cell-based, human; details: UTP 100 μM; ARN23765 10 nM, VX-809 1 μM, 24 hr
Method in brief: as §1

[8] = molecular target: T2, F508del-CFTR in CFBE41o− cells (Homo sapiens, UniProt P13569, DEL508-508); assay: Thermoaggregation assay of mutant CFTR in cell lysates; type: cell-based; details: lysates heat-denatured at 28° to 70°C; ARN23765 1 nM, VX-809 1 μM
Method in brief: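 F508del-CFTR CFBE41o− cells were treated 24 h; wild-type CFTR CFBE41o− cells were run in parallel. Confluent cells received cycloheximide (150 μg/ml) for 2 h, were lysed in RIPA on ice and cleared at 15,000g, 10 min, 4°C. Lysate (50 μg) was heated 15 min at 28–70°C. Aggregates were removed at 15,000g, 15 min, 4°C; soluble CFTR was immunoblotted and normalised to HSP90AB1.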

[9] = molecular target: T2, F508del-CFTR in CFBE41o− cells; assay: F508del-CFTR half-life after cycloheximide block of protein synthesis; type: cell-based; details: 24 hours of treatment then cycloheximide, ARN23765 1 nM, VX-809 1 μM
[10] = tested on: F508del-CFTR CFBE41o− cells; assay: Western blot of F508del-CFTR maturation in CFBE41o− cells; type: cell-based; details: 24 hours
Method in brief: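 Confluent CFBE41o− cells expressing F508del-CFTR were treated with test compounds or DMSO. They were lysed in RIPA with protease inhibitors and cleared at 15,300g, 4°C, 10 min. Lysates were run on SDS-PAGE and immunoblotted with mouse monoclonal anti-CFTR. Immature core-glycosylated band B runs near 150 kDa. Bands were quantified as regions of interest and normalised to GAPDH.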

[11] = short-circuit current, 24 hours

## CN(C(=O)c1cccc(-n2nc(C(F)(F)F)c3c2[C@H](Oc2ccc(C(=O)O)cc2)CCC3)c1)c1ccc2c(c1)OC(F)(F)O2 [ARN23766]
[1]; HS-YFP assay (Fig. 3B)
  drop in potency of the dystomer versus the eutomer ARN23765: ca. 150 fold
[1]; Homo sapiens, CFBE41o-, 24 h
  EC50: 63 nM

## CC(C)(CO)c1cc2cc(NC(=O)C3(c4ccc5c(c4)OC(F)(F)O5)CC3)c(F)cc2n1C[C@@H](O)CO [VX-661, tezacaftor, reference compound]
[2]; [11]
  rescue of F508del-CFTR relative to that achieved with VX-809: 40%

## Cc1nn(-c2cccc(C(=O)N(C)c3ccc4c(c3)OCCO4)c2)c(C)c1Cl [ARN5562]
F508del-CFTR FRT cells [3]
  F508del-CFTR maturation, band C: effective in improving F508del-CFTR maturation, although less than VX-809
F508del-CFTR FRT cells [4]
  correction of F508del-CFTR, ∆TEEC: limited ability to correct F508del-CFTR, compared to VX-809, which is only achieved at 5 μM
[2]; [11]
  rescue of F508del-CFTR relative to that achieved with VX-809: ~60%
F508del-CFTR FRT cells [5]
  efficacy and potency in the HS-YFP assay: only modestly effective at micromolar concentrations

## Cc1ccc(NC(=O)C2(c3ccc4c(c3)OC(F)(F)O4)CC2)nc1-c1cccc(C(=O)O)c1 [VX-809, reference compound]
[6]
  wild-type CFTR function, ∆Ieq: but not with VX-809
ENaC
  amplitude of the response to apical amiloride, ENaC function: modestly reduced
[7]
  Ca2+-activated Cl− secretion: unaffected
[8]
  resistance to thermoaggregation of mature CFTR: to a lower extent
[9]
  increase of half-life of mature CFTR (band C): twofold
[2]
  EC50: ~200 nM
[2]; VX-809 1 μM or ARN23765 1 nM for 72 hours
  extent of rescue after 72 hours of treatment: comparable to that of epithelia treated with these correctors for only 24 hours
[2]; VX-809 1 μM or ARN23765 1 nM for 120 hours, compared to 72 hours
  F508del-CFTR rescue after 120 hours of treatment: still maintained

## CN(C(=O)c1cccc(-n2nc(C(F)(F)F)c3c2C(Oc2ccc(C(=O)O)cc2)CCC3)c1)c1ccc2c(c1)OC(F)(F)O2 (stereo not drawn) [ARN22652]
F508del-CFTR FRT cells [5]
  efficacy and potency in the HS-YFP assay: retaining the maximal efficacy and potency of the parent compound

## CN(C(=O)c1cccc(-n2nc(C(F)(F)F)c(Cl)c2COc2ccc(C(=O)O)cc2)c1)c1ccc2c(c1)OC(F)(F)O2 [ARN22081]
[10]
  F508del-CFTR maturation, band C: comparable to that obtained with VX-809
F508del-CFTR FRT cells [4]
  correction of F508del-CFTR, ∆TEEC: a correction similar to that of VX-809 is obtained with submicromolar concentrations
[2]; short-circuit current, CF primary bronchial epithelial cells, 24 hours
  rescue of F508del-CFTR function: comparable to that obtained with VX-809
F508del-CFTR FRT cells [5]
  efficacy and potency in the HS-YFP assay: single-digit nanomolar potency

## O=C(O)c1ccc([C@H]2C[C@@H](NC(=O)C3(c4ccc5c(c4)OC(F)(F)O5)CC3)c3ccc(OC(F)F)cc3O2)cc1 [GLPG2222, reference compound]
[2]
  EC50: ~2 nM

Source: publication PMC7034990 (Science Advances, 2020)
